Assay outcomes as filed in PubChem BioAssay.
Only some compounds are listed: those with a hit (about 1.5% of all), similar ones and a draw of the others.
CXCR6 inh – blocks human CXCR6 beta-arrestin recruitment | inhibition, % at 20 µM | O00574 | 360,000 tested, 0.36% active | CHO-K1 PathHunter CXCR6 beta-arrestin, luminescence; in the data active = inhibition above about 34%, passing the limit was not always enough;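 note: antagonist mode with CXCL16 agonist at 10 nM final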
APJ ag – agonists of human APJ apelin receptor; P35414; CHO-K1 APJ PathHunter beta-arrestin, luminescence; 0% DMSO wells, 100% apelin; activation, % at 20 µM; 330,000 tested, 0.11% active; AID 2520;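 active = activation more than six SD over the plate average, tested at 20 µM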
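Material: engineered CHO-K1 APJ arrestin reporter cells; amount: 1000 CHO-K1 reporter cells seeded per well; incubation: compound stimulation 90 min at 25 °C, detection 60 min; signal: luminescent beta-gal fragment complementation, chemiluminescent substrate; read-out basis: APJ agonist activity; controls: DMSO-only wells as negative, 10 nM Apelin-13 as positive control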
CCR6 antagonist – antagonists of human CCR6 receptor. CHO-K1 CCR6 PathHunter beta-arrestin, luminescence, CCL20-stimulated. 340,000 tested, 0.49% active. inhibition, % at 20 µM. AID 493098. P51684;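 active = compounds whose inhibition of the agonist-driven luminescence signal at 20 µM reaches about 50%, limit read from the data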;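 note: cells stimulated with CCL20 at 14 nM final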
NTR1 ag – activates human neurotensin receptor 1; activation, % at 20 µM; 330,000 tested, 0.17% active; NTR1-U2OS beta-arrestin-GFP spot imaging, agonist mode;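 active = activation at or above 40% of the spot to cytoplasm intensity ratio, with at least 20 cells analyzed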
Target sequence (P30989 whole entry, looked up): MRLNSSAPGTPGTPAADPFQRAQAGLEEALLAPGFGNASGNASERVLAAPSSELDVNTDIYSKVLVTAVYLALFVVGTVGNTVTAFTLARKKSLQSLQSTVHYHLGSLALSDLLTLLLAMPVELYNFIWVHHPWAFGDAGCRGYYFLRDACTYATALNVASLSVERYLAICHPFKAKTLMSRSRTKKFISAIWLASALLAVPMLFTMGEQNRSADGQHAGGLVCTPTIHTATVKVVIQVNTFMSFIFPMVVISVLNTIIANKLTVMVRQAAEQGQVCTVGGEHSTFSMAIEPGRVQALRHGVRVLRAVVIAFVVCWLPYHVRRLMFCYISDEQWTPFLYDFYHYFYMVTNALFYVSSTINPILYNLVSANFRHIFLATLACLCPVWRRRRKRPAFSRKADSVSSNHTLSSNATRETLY
APJ antagonist – blocks the human apelin receptor APJ; 330,000 tested, 0.32% active; P35414; inhibition, % at 20 µM; CHO-K1 APJ beta-arrestin complementation, luminescence;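 active = inhibition above about 40% at 20 µM, limit read from the data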;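 note: cells challenged with 10 nM apelin-13 agonist together with compound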
HTR2A ag – activates the mouse 5-HT2A serotonin receptor. CHO-K1 mHTR2A beta-arrestin complementation, luminescence; percent of 30 µM serotonin response. activation, % at 7.6 µM. AID 624169. 360,000 tested, 0.66% active;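 active = activation above a run cutoff, the mean activation of all tested compounds plus 3 SD, cut at about 14% in these data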
MOR ag counter – activates human mu opioid receptor in HTR2A counterscreen | shares compounds with HTR2A ag | U2OS OPRM1 beta-arrestin PathHunter, luminescence; DMSO 0%, DAMGO 9.3 µM 100% | activation, % at 9.3 µM | 2,300 tested, 5.3% active | AID 624380;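 active = mean activation above the mean of DMSO-only wells plus 3 SD, cut at about 0.5% in these data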
HTR2A ag conf – confirmation of mouse HTR2A serotonin receptor agonists; shares compounds with HTR2A ag; CHO-K1 PathHunter beta-arrestin recruitment, luminescence; DMSO 0%, 30 µM serotonin 100%; activation, % at 7.6 µM; 2,300 tested, 19% active; AID 624381;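 active = mean activation across triplicates above the hit threshold derived in the original primary screen, cut at about 15% in these data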
Large screens that a line does not name were inactive (follow-up assays come after a bar, where shown).

OC[C@@H]1CN(Cc2ccncc2)C[C@H](n2cnc3c(N4CCCC4)ncnc32)O1	none (no result: APJ ag, CCR6 antagonist, NTR1 ag, APJ antagonist)
Cc1ccc(Oc2ccc(NS(=O)(=O)c3cccc(C(=O)O)c3)cc2)cc1	HTR2A ag 15 | MOR ag counter inactive | HTR2A ag conf inactive
COc1c(O)c(O)c2oc(-c3ccccc3)cc(=O)c2c1OC	none
COc1cccc(C2N(c3cccc(Cl)c3)C(=O)C3CCCN32)c1OC (centres undefined)	HTR2A ag 17.5 | MOR ag counter inactive | HTR2A ag conf inactive
O=C(O)CCCN1C(=O)/C(=C\c2ccco2)SC1=S	none (no result: APJ ag, NTR1 ag, APJ antagonist)
N#Cc1c(N)nc(SCc2ccccc2)c(C#N)c1-c1ccco1	HTR2A ag 15 | MOR ag counter inactive | HTR2A ag conf inactive
Cc1cccc(CCNS(=O)(=O)c2cc3c(cc2C)NC(=O)CO3)c1	HTR2A ag 20.9 | MOR ag counter inactive | HTR2A ag conf inactive
Cc1nc(NC(=O)c2ccco2)sc1C(=O)O	HTR2A ag 19 (no result: APJ ag, NTR1 ag, APJ antagonist) | MOR ag counter inactive | HTR2A ag conf inactive
CC(C)CC(=O)N1CCN(C(=O)c2ccc(F)cc2)CC1	none
OC(COCc1cccs1)CN1CCN(c2ccccn2)CC1 (centres undefined)	HTR2A ag 20 | MOR ag counter inactive | HTR2A ag conf 80
Cc1noc(C)c1S(=O)(=O)Nc1ccc2c(c1)C(=O)N([C@@H](C)CO)C[C@H](C)[C@@H](CN(C)Cc1ccc(C(F)(F)F)cc1)OCCCC[C@H](C)O2	none (no result: APJ ag, CCR6 antagonist, NTR1 ag, APJ antagonist)
Cn1ncc2c(=S)[nH]c(=S)[nH]c21	none (no result: APJ ag, CCR6 antagonist, NTR1 ag, APJ antagonist)
Cc1ccc(NC(=O)c2cc3c(CO)cnc(C)c3oc2=Nc2cccc(C(N)=O)c2)cc1	none
CC(C)c1ccc(NC2CCCN(C(=O)c3ccc4nccnc4c3)C2)cc1 (centres undefined)	HTR2A ag 21 | MOR ag counter inactive | HTR2A ag conf inactive
c1ccc(C2=Nn3c(nnc3-c3cc(-c4ccccc4)n[nH]3)SC2)cc1	none
CC1=C(C(=O)OCCCCCl)C(c2cc3c(cc2Br)OCO3)NC(=O)N1 (centres undefined)	none
CCC1(C)CC(CC(=O)O)(c2ccccc2OC)CCO1 (centres undefined)	HTR2A ag 15 | MOR ag counter inactive | HTR2A ag conf inactive
CCc1c(C)nc(N2CCN(c3ccccc3F)CC2)[nH]c1=O	HTR2A ag 19.7 | MOR ag counter 0.9 | HTR2A ag conf inactive
O=C(Cc1cc(C(F)(F)F)cc(C(F)(F)F)c1)Nc1c(-c2ccccc2)[nH][nH]c1=O	HTR2A ag 28.1 (no result: CXCR6 inh, APJ ag, CCR6 antagonist, NTR1 ag, APJ antagonist) | MOR ag counter inactive | HTR2A ag conf inactive
O=C(c1cccc(Cl)c1)N1CCN(S(=O)(=O)c2ccc(Cl)s2)CC1	HTR2A ag 15.7 | MOR ag counter inactive | HTR2A ag conf inactive
CCN(Cc1ccccc1)C(=O)C(=O)c1cn(CC(=O)N2CCCC2)c2ccccc12	HTR2A ag 16 | MOR ag counter inactive | HTR2A ag conf inactive
Cc1ccc(C)c(N2N=C(C(=O)Nc3cccnc3)CCC2=O)c1	HTR2A ag 15 | MOR ag counter inactive | HTR2A ag conf inactive
CCC(C)Nc1nc(-c2cccc(OC)c2O)nc2ccccc12 (centres undefined)	HTR2A ag 59 | MOR ag counter inactive | HTR2A ag conf 33
C=CCN1CCc2c(cc(O)c(O)c2Br)[C@@H](c2ccccc2)C1	HTR2A ag 61 | MOR ag counter inactive | HTR2A ag conf 141
CC(Nc1cccc2ccccc12)C(=O)N/N=C/c1ccc([N+](=O)[O-])cc1 (centres undefined)	none
O=C(Nc1ccccc1C(=O)NCCCN1CCOCC1)c1ccc(F)cc1	none
OC(COCc1ccc(Cl)cc1)CN1CCN(c2ccccn2)CC1 (centres undefined)	HTR2A ag 18 | MOR ag counter inactive | HTR2A ag conf 99
O=C(O)c1ccc(NC(=O)c2cccc(S(=O)(=O)Nc3ccc(C(=O)O)cc3)c2)cc1	HTR2A ag 16 | MOR ag counter inactive | HTR2A ag conf inactive
NC(=O)NNc1ncc(C(F)(F)F)cc1Cl	none
O=C1Nc2ccc(F)cc2C12Nc1ccccc1-c1nnc(SCc3ccccc3)nc1O2 (centres undefined)	none
COc1ccc(C2=NO[C@@](CC(=O)O)(C(=O)Nc3ccc4c(c3)OCCO4)C2)cc1	HTR2A ag 16 | MOR ag counter 1.0 | HTR2A ag conf inactive
Cc1cc(N/N=C/c2ccc(O)c(C)c2O)nc(-c2ccccc2O)n1	HTR2A ag 20.1 (no result: APJ ag, NTR1 ag, APJ antagonist) | MOR ag counter inactive | HTR2A ag conf 64.6
CC(=O)Nc1ccc(S(=O)(=O)Nc2nnc(Cc3ccc(Cl)cc3)s2)cc1	none
COc1cccc(C(c2c(C)[nH]n(-c3ccccc3)c2=O)c2c(C)[nH]n(-c3ccccc3)c2=O)c1O	none
COc1cccc(CNC(=O)CS(=O)(=O)Cc2nc(-c3ccc(C)cc3)oc2C)c1OC	none
CCOC(=O)/C(Sc1nc(-c2ccccc2)cc(-c2ccccc2)c1C#N)=C(\C)O	none
Cc1cc(NC(=O)c2ccc3sc([C@@H]4O[C@H](CO)[C@H](O)[C@H](O)[C@H]4O)nc3c2)no1	HTR2A ag 21 (no result: APJ ag, CCR6 antagonist, NTR1 ag, APJ antagonist) | MOR ag counter inactive | HTR2A ag conf inactive
N/C(=N\OC(=O)c1ccccc1Cl)c1cccc([N+](=O)[O-])c1	HTR2A ag 15 | MOR ag counter inactive | HTR2A ag conf inactive
CN(C(=O)COC(=O)CSc1cc(Cl)ccc1Cl)c1c(N)n(Cc2ccccc2)c(=O)[nH]c1=O	none
COc1ccc(CNC(=O)CN(C(=O)CCC(=O)Nc2ccccn2)c2cccc(C)c2)cc1	none
Cc1ccc(Cn2nc3c4cc(F)ccc4n(Cc4ccc(F)cc4)cc-3c2=O)cc1	none
CCOC(=O)[C@H]1[C@H]2COc3ccc(Cl)cc3[C@@H]2N2C(=O)c3ccc(C)cc3NC(=O)[C@@]12C	HTR2A ag 15 | MOR ag counter inactive | HTR2A ag conf inactive
COc1cc(OC)cc(C(=O)NCC(=O)N2CCC(C)CC2)c1	HTR2A ag 28 | MOR ag counter inactive | HTR2A ag conf inactive
CN(Cc1ccccc1)C(=O)c1ccc2sc([C@@H]3O[C@H](CO)[C@H](O)[C@H](O)[C@H]3O)nc2c1	HTR2A ag 21 (no result: APJ ag, CCR6 antagonist, NTR1 ag, APJ antagonist) | MOR ag counter inactive | HTR2A ag conf inactive
Cc1nc(N2CCOCC2)[nH]c(=O)c1C(O)C(Cl)(Cl)Cl (centres undefined)	none
O=S(=O)(NCc1ccccn1)c1cc(Cl)ccc1Cl	none
CN1CCN(c2ccc(Cl)cc2NC(=O)c2ccc(=O)n(C)n2)CC1	HTR2A ag 18 | MOR ag counter inactive | HTR2A ag conf inactive
COC[C@@H]1CCCN1c1ccc2c(c1)O[C@@H](COCc1ccccc1)CN([C@H](C)c1ccccc1)S2(=O)=O	none (no result: APJ ag, CCR6 antagonist, NTR1 ag, APJ antagonist)
